Screens: PubChem, Johns Hopkins Ion Channel Center
An excerpt weighted towards active compounds, which were near 3.5% of everything screened.
RGS4 pot – RGS4 potentiators or activators, primary screen, cell-based, HEK293 M3R inducible RGS4, calcium flux; B-score at 10 µM; carbachol calcium flux Fluo4; active compounds read low; AID 463111, 2010; actives 0.92% (n = 310,000);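 active means B-score of the integrated calcium signal more than 4 SD below the library mean, with starting fluorescence not abnormally high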;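 further: negative B-score means reduced calcium response which marks RGS4 activation or potentiation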
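test system = HEK293 cells with stable M3R and inducible RGS4 | schedule = recording 10 s baseline at 1 Hz, 100 s post-agonist | technique = Fluo4-AM (2 µM) calcium-flux fluorescence, kinetic read | measure = Agonist-evoked peak-minus-minimum fluorescence over baseline, integrated ratio, B score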
RGS4 inh – RGS4 inhibitors, primary screen, cell-based, HEK293 M3R inducible RGS4, calcium flux; B-score at 10 µM; Regulator of G-protein signaling 4 (Homo sapiens), P49798; actives 0.45% (n = 310,000); Fluo-4 calcium flux; active compounds read high; triggered by carbachol at its EC20;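 active means B-score, a plate-corrected calcium signal, over three deviations above library mean, with baseline fluorescence within five deviations of library mean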;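 further: RGS4 expression induced by doxycycline in cells with stable M3 receptor; B-score is computed from the integrated fluorescence ratio over baseline after carbachol; higher B-score means a larger calcium signal and so more RGS4 inhibition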
Target sequence (P49798 whole entry, looked up): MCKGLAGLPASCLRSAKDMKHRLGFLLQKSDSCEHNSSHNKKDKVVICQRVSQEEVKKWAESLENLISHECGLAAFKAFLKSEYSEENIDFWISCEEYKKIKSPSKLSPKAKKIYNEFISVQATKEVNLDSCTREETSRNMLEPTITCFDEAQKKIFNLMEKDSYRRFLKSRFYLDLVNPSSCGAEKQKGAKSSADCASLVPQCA
MrgX1 allo act – positive allosteric modulators of MrgX1, primary screen, HEK293 cells, Fluo-4 calcium flux; Mas-related G-protein coupled receptor member X1 (Homo sapiens), Q96LB2; FDSS; active compounds read high; B-score at 10 µM; actives 0.63% (n = 310,000); AID 588675, 2011;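 active means plate-corrected calcium response at least 3 library SD above typical, normal starting fluorescence, not activating the receptor alone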;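 further: compound read alongside a low EC10 to EC30 dose of BAM8-22 agonist; peak minus trough fluorescence over baseline measured at the second addition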
Target sequence (Q96LB2 whole entry, looked up): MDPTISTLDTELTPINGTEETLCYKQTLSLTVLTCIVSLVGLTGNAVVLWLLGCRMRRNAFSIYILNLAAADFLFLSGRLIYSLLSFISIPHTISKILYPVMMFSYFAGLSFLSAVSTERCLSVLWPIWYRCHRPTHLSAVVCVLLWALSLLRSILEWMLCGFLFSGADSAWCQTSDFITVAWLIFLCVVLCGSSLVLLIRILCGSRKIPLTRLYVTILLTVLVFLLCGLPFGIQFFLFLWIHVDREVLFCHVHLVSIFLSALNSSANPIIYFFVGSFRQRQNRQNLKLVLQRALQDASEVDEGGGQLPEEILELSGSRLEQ
MrgX1 agonist – agonists of human MrgX1 receptor, primary screen, HEK293 cells, Fluo-4 calcium flux | actives 0.44% (n = 310,000) | B-score at 10 µM | AID 588627, 2011 | Fluo-4 calcium fluorescence, agonist mode; active compounds read high;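 active means calcium response B-score plate-corrected fluorescence ratio at least 3 library SD, with starting fluorescence B-score inside 5 SD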
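System: HEK293 cells stably expressing human MrgX1 receptor; Dosing: test compound in the initial addition of three; Schedule: overnight plating, then 30 min 37 °C plus 30 min room-temperature dye loading; Detection: kinetic calcium dye fluorescence, Fluo-4 NW; Controls: per-plate positive and negative controls for Z′ factor.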
MrgX1 antag – antagonists of human MrgX1 receptor, primary screen, HEK293 cells, Fluo-4 calcium flux; BAM8-22 antagonism; active compounds read low; B-score at 10 µM; Mas-related G-protein coupled receptor member X1 (Homo sapiens), Q96LB2; actives 1.3% (n = 310,000);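 active means calcium-response B-score plate-corrected more than 3 library SD below zero, starting fluorescence within 5 deviations, no agonist response on first addition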;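 further: peak minus trough fluorescence over baseline after final BAM8-22 challenge near maximal dose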
RGS4 block valid – enhanced carbachol calcium response, M3R/RGS4 cells, RGS4 inhibitor project, cell-based, validation screen, HEK293 M3R/RGS4, calcium flux; shares compounds with RGS4 inh; carbachol calcium Fluo-4 fluorescence; carbachol added at its EC20; 0 = buffer wells, 100 = carbachol control; calcium response, % at 10 µM; actives 65% (n = 1,700);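 active means duplicate-averaged calcium response above the buffer-only control mean plus 5 SD of those controls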;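 further: integrated fluorescence ratio F max minus min over baseline F0; higher response in RGS4-induced cells means RGS4 inhibition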
RGS4 uninduced – carbachol calcium response in non-induced M3R cells, confirmation, counter-screen for RGS4 inhibitor project, cell-based, HEK293 M3R; activity (percent), % at 10 µM; carbachol calcium Fluo-4; submaximal (EC20) carbachol stimulus; buffer wells 0%, carbachol control wells 100%; shares compounds with RGS4 inh; actives 20% (n = 1,900); call rule not given here;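 further: RGS4 induction absent so cells express M3R without RGS4; higher means more calcium signal and flags a non-specific hit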
RGS4 inh ctr2 – signal in non-induced cells without carbachol, RGS4 inhibitor counter-screen; shares compounds with RGS4 inh; HEK293 M3R/RGS4 non-induced, Fluo-4 calcium, no carbachol; normalised: buffer wells 0%, carbachol wells 100%; calcium response (agonist-mode artifact), % at 10 µM; actives 22% (n = 1,900); AID 493001;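 active means duplicate-averaged calcium rise in uninduced cells above buffer wells' mean plus 5 SD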
Large screens that a line does not name were inactive (follow-up assays come after a bar, where shown).

Cc1cccc(N=N/C(=C\O)C(=O)c2ccc(Br)cc2)c1	RGS4 inh 5.27 | RGS4 block valid 26.0% | RGS4 uninduced inactive | RGS4 inh ctr2 inactive
Cn1ncc2c(N3CCN(c4ccc(Cl)c(Cl)c4)CC3)ncnc21	RGS4 inh 5.7 | RGS4 block valid 9.5% | RGS4 uninduced inactive | RGS4 inh ctr2 inactive
COc1ccc(-n2c(O)c(/C=C3\C=Nc4ccccc43)c(=O)[nH]c2=O)cc1	none (no result: MrgX1 allo act, MrgX1 agonist, MrgX1 antag)
COc1cc(C(C(=O)NC2CCCCC2)N(C(=O)Cc2c[nH]c3ccccc23)c2ccc(C)cc2)cc(OC)c1OC (configuration not stated)	none | RGS4 block valid inactive | RGS4 uninduced inactive | RGS4 inh ctr2 inactive
COc1cc(/C=C(/C(=O)O)c2ccc(-c3ccccc3)cc2)cc(OC)c1OC	none
Cc1cc(C)nc(NS(=O)(=O)c2ccc(NC(=O)c3cc(=O)c4ccccc4o3)cc2)n1	none
CCOC(=O)[C@@H]1[C@H]2COc3ccccc3[C@H]2N2C(=O)N(c3ccc(C(F)(F)F)cc3)C(=O)[C@]12C	none | RGS4 block valid inactive | RGS4 uninduced inactive | RGS4 inh ctr2 inactive
Cc1ccc(-n2ncc3c(N4CCCC4)ncnc32)c(C)c1	none
Cc1ccc(-c2cc(C(F)F)nc(NCc3cccnc3)n2)cc1	RGS4 inh 7.7 | RGS4 block valid inactive | RGS4 uninduced inactive | RGS4 inh ctr2 inactive
CC(CC(F)(F)F)N1CCC(n2nccc2NC(=O)CCCc2ccccc2)CC1 (configuration not stated)	none
O=C1/C(=C/c2cccnc2)CC/C1=C\c1cccnc1	RGS4 inh 6.94 | RGS4 block valid 19.5% | RGS4 uninduced inactive | RGS4 inh ctr2 inactive
CCOC(=O)[C@@H]1[C@H]2COc3ccccc3[C@H]2N2C(=O)N(c3ccc(Cl)cc3)C(=O)[C@@]12C	RGS4 inh 6.01 | RGS4 block valid 15.5% | RGS4 uninduced inactive | RGS4 inh ctr2 inactive
CCOc1ccc(N2C(=O)C3CCCN3C2=O)cc1 (configuration not stated)	none
Cc1sc2nc3ccc(NCc4ccco4)nn3c(=O)c2c1C	RGS4 inh 8.3 | RGS4 block valid inactive | RGS4 uninduced inactive | RGS4 inh ctr2 16%
CC1=C(C)CC(C(=O)NCCCN2CCCC2=O)C(C(=O)O)C1 (configuration not stated)	none
O=c1cc(CN2CC(O)Cc3ccc4ccccc4c32)nc2sccn12 (configuration not stated)	RGS4 inh 6 | RGS4 block valid 20% | RGS4 uninduced inactive | RGS4 inh ctr2 inactive
O=C(NC(C(=O)N/N=C/c1cccc2ccccc12)c1n[nH]c(=O)c2ccccc12)c1ccccc1 (configuration not stated)	RGS4 inh 14 | RGS4 block valid 24% | RGS4 uninduced 30% | RGS4 inh ctr2 inactive
Cc1c(Cc2ccccc2)sc(/N=C/c2ccc3ccccc3c2)c1C(N)=O	none (no result: RGS4 pot, RGS4 inh)
COc1cc(NC(=S)N2CCCC2)cc(OC)c1	none
CCc1cccc2c(C(=O)CN3C(=O)NC(C)(c4cccc5ccccc45)C3=O)c[nH]c12 (configuration not stated)	RGS4 inh 11 | RGS4 block valid inactive | RGS4 uninduced inactive | RGS4 inh ctr2 inactive
CCCCC1=CC2=C(c3ccco3)C(=O)C(C)(OC(=O)c3ccc(OC)cc3)C(=O)C2=CN1CC(C)C (configuration not stated)	RGS4 inh 6.8 | RGS4 block valid 5.0% | RGS4 uninduced inactive | RGS4 inh ctr2 inactive
COc1cc(/C=N/NC(=S)Nc2cccc(Cl)c2C)ccc1OCC(=O)N1CC(C)OC(C)C1 (configuration not stated)	RGS4 inh 13 | RGS4 block valid inactive | RGS4 uninduced inactive | RGS4 inh ctr2 inactive
CCN1CCCC1CNC(=O)c1cc([N+](=O)[O-])c(N(C)C)cc1OC (configuration not stated)	none
CC1CCCN(S(=O)(=O)c2ccc(NC(=O)C3CCN(C(=O)c4ccco4)CC3)cc2)C1 (configuration not stated)	none
O=C(c1ccc(-c2ccccc2Cl)s1)N1CCOCC1	none
CCOc1cccc(-c2c(C(=O)N/N=C/c3cccnc3)nnn2-c2nonc2N)c1	none | RGS4 block valid inactive | RGS4 uninduced inactive | RGS4 inh ctr2 inactive
Cc1ccc(NC(=O)N2CCCCCC2)c(C)c1	none
O=C(O)c1ccccc1C(=O)c1cccc2ccccc12	none
CC/C(=N/Nc1ccc(Cl)cc1)c1cnnc(SC)n1	none
O=S(=O)(Nc1nc2ccccc2nc1Nc1ccc2c(c1)OCCO2)c1cccs1	none
CN(C)/C=C/C(=O)c1ccc(C(F)(F)F)cc1F	none
COc1ccccc1-n1c(C)c(C(=O)O)c2cc(OC)c3ccccc3c21	none
COc1ccc(CC(NC(C)=O)C(=O)NC2CCN(S(=O)(=O)c3ccccc3)CC2)c(OC)c1 (configuration not stated)	none | RGS4 uninduced inactive | RGS4 inh ctr2 inactive
COc1ccc(C(=O)/C(=C/O)N=Nc2ccc(F)cc2)cc1	RGS4 inh 6.76 | RGS4 block valid 56.0% | RGS4 uninduced 128.0% | RGS4 inh ctr2 inactive
Cc1cc(C)cc(NC(=O)CSc2nnnn2-c2cccnc2)c1	none
CC(=O)Oc1ccc([C@@H]2COc3c(ccc4c3C=CC(C)(C)O4)C2)c(OC(C)=O)c1	RGS4 inh 6.1 | RGS4 block valid 17% | RGS4 uninduced inactive | RGS4 inh ctr2 inactive
CCCCC1=CC2=C(c3ccco3)C(=O)C(C)(OC(=O)c3ccc(OC)cc3)C(=O)C2=CN1CC1CC1 (configuration not stated)	none | RGS4 block valid inactive | RGS4 uninduced inactive | RGS4 inh ctr2 inactive
CCCCn1c(NC(C)CC)nc2c1c(=O)[nH]c(=O)n2C (configuration not stated)	RGS4 inh 4.7 | RGS4 block valid 9.5% | RGS4 uninduced inactive | RGS4 inh ctr2 inactive
O=C(C1=C(O)C(=O)N(Cc2ccco2)C1c1cccc(O)c1)c1ccco1 (configuration not stated)	RGS4 inh 4.7 | RGS4 block valid 5.5% | RGS4 uninduced inactive | RGS4 inh ctr2 inactive
COc1ccccc1C(=O)Nc1cccc2c1CCCC2	none
O=C(Cn1ncc2c3ccccc3n(Cc3ccc(Cl)cc3)c2c1=O)NCCCN1CCCC1=O	none
CCc1ccc(Nc2nc(C)cc(C)n2)cc1	none
Cc1ncc(CO)c(/C=N/NC(=O)c2cc3c(s2)CCCC3)c1O	RGS4 inh 7.2 | RGS4 block valid 102% | RGS4 uninduced 78% | RGS4 inh ctr2 35%
